Results published in ChEMBL document CHEMBL1151976, “Bioactive sulfated sesterterpene alkaloids and sesterterpene sulfates from the marine sponge Fasciospongia sp” (J Nat Prod, 2009).
Values after ≈ are worked out from the molar mass of the structure shown. Active and inactive are the calls of the source. The calls are words filed in the database; no cut-off is given here.

tested on: Streptomyces; assay: Antimicrobial activity against Streptomyces 85E assessed as inhibition of hyphae formation at 10 ug/disk after 30 hrs; assay type: functional; conditions: read-out: IZ
Outline: (§1)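 Streptomyces 85E mycelial fragments spread as a lawn on minimal medium ISP 4 agar. Compounds in MeOH loaded onto 7 mm filter disks, air-dried, placed on plates, incubated 30 °C for 30 h. Read-out: clear or bald (hyphae-free) zone diameter around the disk; >9 mm counted active. Surfactin positive control, MeOH negative control; run in duplicate.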

SMILES	zone of inhibition at 10 µg/disc
C[C@H]1CC[C@H]2C(=CCCC2(C)C)[C@@]1(C)CCC(CCCC1=CC(=O)N(CCc2c[nH]cn2)C1)COS(=O)(=O)O (some centres undefined) [FASCIOSPONGINE B]	17 mm
C[C@H]1CC[C@H]2C(=CCCC2(C)C)[C@@]1(C)CCC(CCCC1=CCN(CCCCNC(=N)N)C1=O)COS(=O)(=O)O (some centres undefined) [FASCIOSPONGINE C]	13 mm
C[C@H]1CC[C@H]2C(=CCCC2(C)C)[C@@]1(C)CCC(CCCc1ccoc1)COS(=O)(=O)O (some centres undefined) [HALISULFATE 7]	15 mm
C[C@H]1CC[C@H]2C(=CCCC2(C)C)[C@@]1(C)CCC(CCCC1=CC(=O)OC1)COS(=O)(=O)O (some centres undefined) [HALISULFATE 9]	14 mm

tested on: Streptomyces; assay: Antimicrobial activity against Streptomyces 85E assessed as inhibition of hyphae formation at 5 ug/disk after 30 hrs; assay type: functional; conditions: not given; outline: as §1

SMILES	inhibition zone (IZ)
C[C@H]1CC[C@H]2C(=CCCC2(C)C)[C@@]1(C)CCC(CCCC1=CCN(CCCCNC(=N)N)C1=O)COS(=O)(=O)O (some centres undefined) [FASCIOSPONGINE C]	inactive
C[C@H]1CC[C@H]2C(=CCCC2(C)C)[C@@]1(C)CCC(CCCc1ccoc1)COS(=O)(=O)O (some centres undefined) [HALISULFATE 7]	inactive
C[C@H]1CC[C@H]2C(=CCCC2(C)C)[C@@]1(C)CCC(CCCC1=CC(=O)OC1)COS(=O)(=O)O (some centres undefined) [HALISULFATE 9]	inactive

same assay, conditions: read-out: IZ

SMILES	zone of inhibition at 5 µg/disc
C[C@H]1CC[C@H]2C(=CCCC2(C)C)[C@@]1(C)CCC(CCCC1=CC(=O)N(CCc2c[nH]cn2)C1)COS(=O)(=O)O (some centres undefined) [FASCIOSPONGINE B]	15 mm

tested on: HeLa; assay: Cytotoxicity against human HeLa cells after 72 hrs by SRB assay; assay type: functional, cell-based; conditions: not given

SMILES	IC50
C[C@H]1CC[C@H]2C(=CCCC2(C)C)[C@@]1(C)CCC(CCCc1ccoc1)COS(=O)(=O)O (some centres undefined) [HALISULFATE 7]	16 µg/mL (≈ 35.3 µM)

tested on: Streptomyces; assay: Antimicrobial activity against Streptomyces 85E assessed as inhibition of hyphae formation at 20 ug/disk after 30 hrs; assay type: functional; conditions: read-out: IZ; outline: as §1

SMILES	zone of inhibition at 20 µg/disc
C[C@H]1CC[C@H]2C(=CCCC2(C)C)[C@@]1(C)CCC(CCCC1=CC(=O)N(CCc2c[nH]cn2)C1)COS(=O)(=O)O (some centres undefined) [FASCIOSPONGINE B]	19 mm
C[C@H]1CC[C@H]2C(=CCCC2(C)C)[C@@]1(C)CCC(CCCC1=CCN(CCCCNC(=N)N)C1=O)COS(=O)(=O)O (some centres undefined) [FASCIOSPONGINE C]	14 mm
C[C@H]1CC[C@H]2C(=CCCC2(C)C)[C@@]1(C)CCC(CCCc1ccoc1)COS(=O)(=O)O (some centres undefined) [HALISULFATE 7]	18 mm
C[C@H]1CC[C@H]2C(=CCCC2(C)C)[C@@]1(C)CCC(CCCC1=CC(=O)OC1)COS(=O)(=O)O (some centres undefined) [HALISULFATE 9]	16 mm

tested on: MCF7; assay: Cytotoxicity against human MCF7 cells at 20 ug/ml after 72 hrs by SRB assay; assay type: functional, cell-based; conditions: not given
Outline: (§2)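 Single-concentration screen at 20 µg/mL. Cells seeded at 10^6 cells/mL in 96-well plates, sample added in 10% DMSO, incubated 72 h at 37 °C. Viability by sulforhodamine B staining, compared with a 0.5% DMSO-treated control.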

SMILES	Activity
C[C@H]1CC[C@H]2C(=CCCC2(C)C)[C@@]1(C)CCC(CCCC1=CC(=O)N(CCc2c[nH]cn2)C1)COS(=O)(=O)O (some centres undefined) [FASCIOSPONGINE B]	Not toxic
C[C@H]1CC[C@H]2C(=CCCC2(C)C)[C@@]1(C)CCC(CCCC1=CCN(CCCCNC(=N)N)C1=O)COS(=O)(=O)O (some centres undefined) [FASCIOSPONGINE C]	Not toxic
C[C@H]1CC[C@H]2C(=CCCC2(C)C)[C@@]1(C)CCC(CCCc1ccoc1)COS(=O)(=O)O (some centres undefined) [HALISULFATE 7]	Not toxic
C[C@H]1CC[C@H]2C(=CCCC2(C)C)[C@@]1(C)CCC(CCCC1=CC(=O)OC1)COS(=O)(=O)O (some centres undefined) [HALISULFATE 9]	Not toxic

tested on: Streptomyces; assay: Antimicrobial activity against Streptomyces 85E assessed as inhibition of hyphae formation at 2.5 ug/disk after 30 hrs; assay type: functional; conditions: not given; outline: as §1

SMILES	inhibition zone (IZ)
C[C@H]1CC[C@H]2C(=CCCC2(C)C)[C@@]1(C)CCC(CCCC1=CC(=O)N(CCc2c[nH]cn2)C1)COS(=O)(=O)O (some centres undefined) [FASCIOSPONGINE B]	inactive
C[C@H]1CC[C@H]2C(=CCCC2(C)C)[C@@]1(C)CCC(CCCC1=CCN(CCCCNC(=N)N)C1=O)COS(=O)(=O)O (some centres undefined) [FASCIOSPONGINE C]	inactive
C[C@H]1CC[C@H]2C(=CCCC2(C)C)[C@@]1(C)CCC(CCCc1ccoc1)COS(=O)(=O)O (some centres undefined) [HALISULFATE 7]	inactive
C[C@H]1CC[C@H]2C(=CCCC2(C)C)[C@@]1(C)CCC(CCCC1=CC(=O)OC1)COS(=O)(=O)O (some centres undefined) [HALISULFATE 9]	inactive

tested on: Lu1; assay: Cytotoxicity against human Lu1 cells at 20 ug/ml after 72 hrs by SRB assay; assay type: functional, cell-based; conditions: not given; outline: as §2

SMILES	Activity
C[C@H]1CC[C@H]2C(=CCCC2(C)C)[C@@]1(C)CCC(CCCC1=CC(=O)N(CCc2c[nH]cn2)C1)COS(=O)(=O)O (some centres undefined) [FASCIOSPONGINE B]	Not toxic
C[C@H]1CC[C@H]2C(=CCCC2(C)C)[C@@]1(C)CCC(CCCC1=CCN(CCCCNC(=N)N)C1=O)COS(=O)(=O)O (some centres undefined) [FASCIOSPONGINE C]	Not toxic
C[C@H]1CC[C@H]2C(=CCCC2(C)C)[C@@]1(C)CCC(CCCc1ccoc1)COS(=O)(=O)O (some centres undefined) [HALISULFATE 7]	Not toxic
C[C@H]1CC[C@H]2C(=CCCC2(C)C)[C@@]1(C)CCC(CCCC1=CC(=O)OC1)COS(=O)(=O)O (some centres undefined) [HALISULFATE 9]	Not toxic

tested on: LNCaP; assay: Cytotoxicity against human LNCAP cells at 20 ug/ml after 72 hrs by SRB assay; assay type: functional, cell-based; conditions: not given; outline: as §2

SMILES	Activity
C[C@H]1CC[C@H]2C(=CCCC2(C)C)[C@@]1(C)CCC(CCCC1=CC(=O)N(CCc2c[nH]cn2)C1)COS(=O)(=O)O (some centres undefined) [FASCIOSPONGINE B]	Not toxic
C[C@H]1CC[C@H]2C(=CCCC2(C)C)[C@@]1(C)CCC(CCCC1=CCN(CCCCNC(=N)N)C1=O)COS(=O)(=O)O (some centres undefined) [FASCIOSPONGINE C]	Not toxic
C[C@H]1CC[C@H]2C(=CCCC2(C)C)[C@@]1(C)CCC(CCCc1ccoc1)COS(=O)(=O)O (some centres undefined) [HALISULFATE 7]	Not toxic
C[C@H]1CC[C@H]2C(=CCCC2(C)C)[C@@]1(C)CCC(CCCC1=CC(=O)OC1)COS(=O)(=O)O (some centres undefined) [HALISULFATE 9]	Not toxic
